# Measured values as given in ChEMBL document CHEMBL1159072, “Side chain SAR of bicyclic beta-lactamase inhibitors (BLIs). 1. Discovery of a class C BLI for combination with imipinem” (Bioorg Med Chem Lett, 2010).
# Experiments:
# [1] = molecular target: Beta-lactamase (Pseudomonas aeruginosa (strain ATCC 15692 / PAO1 / 1C / PRS 101 / LMG12228)) (UniProt P24735); assay: Inhibition of Pseudomonas aeruginosa CL5701 beta lactamase AmpC assessed as concentration required to reduce imipenem MIC
# [2] = molecular target: Beta-lactamase (Pseudomonas aeruginosa (strain ATCC 15692 / PAO1 / 1C / PRS 101 / LMG12228), UniProt P24735); assay: Inhibition of Pseudomonas aeruginosa beta lactamase AmpC by spectrophotometry
# Procedure, shortened: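 Nitrocefin hydrolysis by P. aeruginosa AmpC, enzyme and substrate in 100 mM KH2PO4 pH 7 with 0.005% BSA. Inhibitor serially diluted from DMSO and preincubated with AmpC 40 min at room temperature. Substrate then added for a further 40 min, quenched with 2.5 N acetic acid, absorbance read at 492 nm. IC50 taken from semi-log plots of inhibition versus concentration.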
# [3] = system: Pseudomonas aeruginosa; assay: Antimicrobial activity against Pseudomonas aeruginosa CL5701 infected in mouse spleen assessed as reduction in colony forming unit at 4.7 mg/kg qid for 1 hr administered after 1.25 hrs of infusion; assay type: functional
# Procedure, shortened: (§1)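 In vivo P. aeruginosa CL5701 infection: imipenem/cilastatin 2.5 mpk given with the BLI at 2.35 or 4.7 mpk, by 1.25 h infusion QID for 1 day. Bacterial CFU counted in the spleen and expressed as log reduction relative to imipenem/cilastatin alone.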
# [4] = system: Pseudomonas aeruginosa; assay: Antimicrobial activity against Pseudomonas aeruginosa CL5701 infected in mouse spleen assessed as reduction in colony forming unit at 2.5 mg/kg qid for 1 hr administered after 1.25 hrs of infusion; assay type: functional; procedure, shortened: as §1
# [5] = system: Pseudomonas aeruginosa; assay: Antimicrobial activity against Pseudomonas aeruginosa CL5701 infected in mouse spleen assessed as reduction in colony forming unit at 2.35 mg/kg qid for 1 hr administered after 1.25 hrs of infusion; assay type: functional; procedure, shortened: as §1
# Chain of Beta-lactamase (P24735 whole entry): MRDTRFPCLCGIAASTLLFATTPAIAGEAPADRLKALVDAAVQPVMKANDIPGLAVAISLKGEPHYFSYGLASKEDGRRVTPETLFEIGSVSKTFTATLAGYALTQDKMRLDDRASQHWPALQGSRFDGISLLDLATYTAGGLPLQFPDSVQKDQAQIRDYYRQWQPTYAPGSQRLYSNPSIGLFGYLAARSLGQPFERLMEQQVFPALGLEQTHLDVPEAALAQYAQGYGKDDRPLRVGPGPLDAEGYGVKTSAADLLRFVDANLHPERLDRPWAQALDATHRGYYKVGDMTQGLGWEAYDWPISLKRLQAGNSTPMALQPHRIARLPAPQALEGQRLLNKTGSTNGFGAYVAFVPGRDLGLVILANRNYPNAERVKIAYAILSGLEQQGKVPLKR
# Chain of Beta-lactamase (Pseudomonas aeruginosa (strain ATCC 15692 / PAO1 / 1C / PRS 101 / LMG12228)) (P24735 27-397 limits assumed): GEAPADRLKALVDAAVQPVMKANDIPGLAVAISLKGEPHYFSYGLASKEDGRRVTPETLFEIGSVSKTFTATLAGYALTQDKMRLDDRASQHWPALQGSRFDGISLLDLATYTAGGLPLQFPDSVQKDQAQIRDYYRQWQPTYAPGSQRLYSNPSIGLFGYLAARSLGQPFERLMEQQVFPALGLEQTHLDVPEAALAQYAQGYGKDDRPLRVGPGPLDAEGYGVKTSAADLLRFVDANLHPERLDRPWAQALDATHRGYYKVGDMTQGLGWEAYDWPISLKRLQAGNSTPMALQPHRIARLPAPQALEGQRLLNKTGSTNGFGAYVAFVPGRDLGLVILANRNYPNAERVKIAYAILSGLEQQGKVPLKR
Compound,Activity [1] [µM],IC50 [2] [µM],also measured
O=C(N[C@H]1CNCCOC1)N1CC[C@@H]2[C@H]1C(=O)N2S(=O)(=O)O,50,–,–
O=C(NC1CCCCNCCC1)N1CC[C@@H]2[C@H]1C(=O)N2S(=O)(=O)O (stereo in doubt; 14) [listing 1 of 2 here],–,5,–
O=C1NCCCC[C@@H]1NC(=O)N1CC[C@@H]2[C@H]1C(=O)N2S(=O)(=O)O,> 100,0.8,–
O=C(NC1CCCCNCCC1)N1CC[C@@H]2[C@H]1C(=O)N2S(=O)(=O)O (stereo in doubt; 14) [listing 2 of 2 here],> 100,–,–
O=C(N[C@@H]1CNCCOC1)N1CC[C@@H]2[C@H]1C(=O)N2S(=O)(=O)O,25,–,–
O=C(NC1CCNCC1)N1CC[C@@H]2[C@H]1C(=O)N2S(=O)(=O)O,21,–,log10cfu [3]: 4.7
O=C(NC1CCCNCCC1)N1CC[C@@H]2[C@H]1C(=O)N2S(=O)(=O)O,25,3.4,–
O=C(NC1CCCCNCCC1)N1CC[C@@H]2[C@H]1C(=O)N2S(=O)(=O)O (stereo in doubt; 13) [listing 1 of 2 here],–,4,–
O=C(NC1CNCCNC1)N1CC[C@@H]2[C@H]1C(=O)N2S(=O)(=O)O,100,17,–
O=C(N[C@H]1CCCCNC1)N1CC[C@@H]2[C@H]1C(=O)N2S(=O)(=O)O,50,1.9,–
O=C(NC1CCCCCC1)N1CC[C@@H]2[C@H]1C(=O)N2S(=O)(=O)O,> 100,–,–
O=C(NC1CCCCNCCC1)N1CC[C@@H]2[C@H]1C(=O)N2S(=O)(=O)O (stereo in doubt; 13) [listing 2 of 2 here],> 100,–,–
O=C(N[C@H]1CCCNCC1)N1CC[C@@H]2[C@H]1C(=O)N2S(=O)(=O)O,9.4,1,log10cfu [4]: 4.6; log10cfu [5]: 4.6
"O=C(NC1CCCCNCC1)N1CC[C@@H]2[C@H]1C(=O)N2S(=O)(=O)O (single isomer, unassigned)",12.5,–,–
O=C(N[C@@H]1CCCNCC1)N1CC[C@@H]2[C@H]1C(=O)N2S(=O)(=O)O,25,–,–
O=C(NC1CCCCNCC1)N1CC[C@@H]2[C@H]1C(=O)N2S(=O)(=O)O (stereo in doubt; 12),> 100,–,–
